What was measured:
DU-145 = experiment: Cytotoxicity against human DU145 cells assessed as growth inhibition after 72 hrs by MTT assay; assay type: functional, cell-based; settings: DU-145, 72 h
Summary of the method: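 Seeded at 3000 cells/well and incubated with diluted compounds, with bexarotene and SAHA as positive controls, for 72 h. Final DMSO 0.1%. Remaining cells quantified with MTT dye per manufacturer instructions.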

[1] = Cytotoxicity against human GBC-SD cells assessed as growth inhibition after 72 hrs by MTT assay; assay type: functional, cell-based
HGC-27 = experiment: Cytotoxicity against human HGC27 cells assessed as growth inhibition after 72 hrs by MTT assay; assay type: functional, cell-based; settings: HGC-27, 72 h
[2] = Cytotoxicity against human Hep3B cells assessed as growth inhibition after 72 hrs by MTT assay; assay type: functional, cell-based, Hep 3B2
KB [3] = experiment: Cytotoxicity against human KB cells assessed as growth inhibition after 72 hrs by MTT assay; assay type: functional, cell-based
Summary of the method: (§1)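 Cells seeded at 3000 per well and exposed to diluted compounds, with bexarotene and SAHA as positive controls, for 48 h (drug-resistant cells) or 72 h (parental cells). Final DMSO 0.1%. Cell number determined by MTT dye per manufacturer instructions.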

KB [4] = experiment: Cytotoxicity against bexarotene-resistant human KB cells assessed as growth inhibition after 48 hrs by MTT assay; assay type: functional, cell-based; summary of the method: as §1
[5] = target: T1, Histone deacetylase (Homo sapiens) (UniProt Q13547+O15379+Q9UBN7+Q92769+Q9UQL6+Q8WUI4+Q9BY41+Q96DB2+P56524+Q9UKV0+Q969S8); experiment: Inhibition of HDAC in human HL60 cells assessed as increase in p21 WAF1/CIP1 level after 48 hrs by Western blot analysis; assay type: cell-based; settings: HL-60
Summary of the method: (§2)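 About 1 × 10⁷ HL60 cells exposed to compound or SAHA for 48 h. Nuclear protein extracted, equal protein amounts resolved on 10–15% SDS–PAGE and blotted to PVDF. Probed for acetylated H3 and p21WAF1/CIP1, with histone H3 and β-actin as loading controls. ECL detection on X-ray film, densitometry relative to control.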

A549/SAHA = experiment: cells; settings: Homo sapiens, 48 h
A549 = experiment: Cytotoxicity against human A549 cells assessed as growth inhibition after 72 hrs by MTT assay; assay type: functional, cell-based; settings: A549, 72 h
[6] = target: T1, Histone deacetylase (Homo sapiens); experiment: Inhibition of HDAC in human HL60 cells using Boc-Lys(Ac)-pNA as substrate incubated for 24 hrs prior to substrate addition measured after 90 mins by fluorescence assay; assay type: cell-based; settings: HL-60
Summary of the method: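 HL60 cells exposed to a range of compound concentrations or SAHA for 24 h, then lysed and protein measured by BCA. Lysates incubated with Boc-Lys(Ac)-pNA (10 mM) in HDAC assay buffer for 90 min at 37 °C. Lysine Developer added and incubated 30 min at 37 °C before plate-reader readout. Mean ± SD of three determinations.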

Histone deacetylase = experiment: Inhibition of HDAC isolated from human HeLa cell nuclear extract after 30 mins by fluorescence assay; assay type: protein assay
[7] = target: T2, Retinoic acid receptor RXR-alpha (Homo sapiens, UniProt P19793); experiment: Transactivation of human RXRalpha transfected in human 293 cells after 48 hrs by dual-luciferase reporter gene assay; assay type: cell-based, HEK293
T2 sequence (P19793 whole entry): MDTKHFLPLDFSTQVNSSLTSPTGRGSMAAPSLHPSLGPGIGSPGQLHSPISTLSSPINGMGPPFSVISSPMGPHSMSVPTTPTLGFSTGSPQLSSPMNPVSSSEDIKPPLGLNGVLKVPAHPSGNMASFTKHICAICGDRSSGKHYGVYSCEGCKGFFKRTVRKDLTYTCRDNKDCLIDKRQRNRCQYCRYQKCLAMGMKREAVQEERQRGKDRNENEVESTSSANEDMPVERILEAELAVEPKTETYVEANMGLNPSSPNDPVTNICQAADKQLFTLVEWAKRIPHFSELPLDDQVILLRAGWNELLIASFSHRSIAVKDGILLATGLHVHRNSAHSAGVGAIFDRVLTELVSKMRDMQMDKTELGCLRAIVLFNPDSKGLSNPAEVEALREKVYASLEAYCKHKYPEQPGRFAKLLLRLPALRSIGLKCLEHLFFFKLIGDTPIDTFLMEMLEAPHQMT

[8] = target: T1, Histone deacetylase (Homo sapiens); experiment: Inhibition of HDAC in human HL60 cells assessed as increase in acetylated H3 level after 48 hrs by Western blot analysis; assay type: cell-based; settings: HL-60; summary of the method: as §2

SMILES | IC50 (DU-145) | IC50 [1] | IC50 (HGC-27) | IC50 [2] | IC50 (KB [3]) | IC50 (KB [4]) | inhibition [5] | IC50 (A549/SAHA) | IC50 (A549) | inhibition [6] | IC50 (Histone deacetylase) | EC50 [7] | inhibition [8]
O=C(CCCCCCC(=O)Nc1ccccc1)NO [VORINOSTAT] | 27.2 µM | – | – | – | – | – | – | – | – | – | – | – | –
C=C(c1ccc(C(=O)O)cc1)c1cc2c(cc1C)C(C)(C)CCC2(C)C [BEXAROTENE] | 61.6 µM | 73.3 µM | 32.7 µM | 192 µM | 8.8 µM | 46.3 µM | – | – | – | – | – | – | –
C=C(c1ccc(C(=O)NO)cc1)c1cc2c(cc1C)C(C)(C)CCC2(C)C | 14.1 µM | 24.1 µM | 8.6 µM | 17.4 µM | 6.1 µM | 16.8 µM | Dose-dependent effect | 3.8 µM | 9.4 µM | Dose-dependent effect | 6.7 µM | 0.0195 µM | Dose-dependent effect
